ChEMBL document CHEMBL1142195, “A novel nonnucleoside analogue that inhibits human immunodeficiency virus type 1 isolates resistant to current nonnucleoside reverse transcriptase inhibitors” (Antimicrob Agents Chemother, 2007)
pEC50: −log10 of the molar value. The source made the active and inactive calls. The calls are words filed in the database; no cut-off is given here.

What was measured:
[1] = AUC in dog at 20 mg/kg, po; format: ADME, organism-based, Canis lupus familiaris; design: dose 20 mg/kg, route oral; settings: plasma
[2] = Plasma concentration in dog at 20 mg/kg, po after 12 hrs; format: ADME, organism-based, Canis lupus familiaris; design: dose 20 mg/kg, route oral
[3] = Bioavailability in dog at 20 mg/kg, po; format: ADME, organism-based, Canis lupus familiaris; settings: in vivo
In short: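 Dogs given 10 mg/kg i.v. or 20 mg/kg p.o., n = 3 per time point. Plasma sampled predose through 24 h. Bioavailability = (oral AUC0-∞/intravenous AUC0-∞) × 100.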

Hepatitis B virus = assay: Inhibition of hepatitis B virus replication; format: functional, organism-based
Hepatitis C virus = assay: Inhibition of hepatitis C virus replication; format: functional, organism-based; settings: Hepacivirus hominis
[4] = tested on: Human immunodeficiency virus 1; assay: Inhibition of non-B HIV1 isolates (clades A, AC, C, D and F); format: functional, organism-based
[5] = tested on: Human immunodeficiency virus 1; assay: Antiviral activity against HIV1 isolate with RT V106I mutation in Hela-JC-53 cells; format: functional
[6] = molecular target: T1, DNA polymerase alpha catalytic subunit (Homo sapiens) (UniProt P09884); assay: Inhibition of human DNA polymerase alpha upto 45 uM
T1 sequence (whole entry): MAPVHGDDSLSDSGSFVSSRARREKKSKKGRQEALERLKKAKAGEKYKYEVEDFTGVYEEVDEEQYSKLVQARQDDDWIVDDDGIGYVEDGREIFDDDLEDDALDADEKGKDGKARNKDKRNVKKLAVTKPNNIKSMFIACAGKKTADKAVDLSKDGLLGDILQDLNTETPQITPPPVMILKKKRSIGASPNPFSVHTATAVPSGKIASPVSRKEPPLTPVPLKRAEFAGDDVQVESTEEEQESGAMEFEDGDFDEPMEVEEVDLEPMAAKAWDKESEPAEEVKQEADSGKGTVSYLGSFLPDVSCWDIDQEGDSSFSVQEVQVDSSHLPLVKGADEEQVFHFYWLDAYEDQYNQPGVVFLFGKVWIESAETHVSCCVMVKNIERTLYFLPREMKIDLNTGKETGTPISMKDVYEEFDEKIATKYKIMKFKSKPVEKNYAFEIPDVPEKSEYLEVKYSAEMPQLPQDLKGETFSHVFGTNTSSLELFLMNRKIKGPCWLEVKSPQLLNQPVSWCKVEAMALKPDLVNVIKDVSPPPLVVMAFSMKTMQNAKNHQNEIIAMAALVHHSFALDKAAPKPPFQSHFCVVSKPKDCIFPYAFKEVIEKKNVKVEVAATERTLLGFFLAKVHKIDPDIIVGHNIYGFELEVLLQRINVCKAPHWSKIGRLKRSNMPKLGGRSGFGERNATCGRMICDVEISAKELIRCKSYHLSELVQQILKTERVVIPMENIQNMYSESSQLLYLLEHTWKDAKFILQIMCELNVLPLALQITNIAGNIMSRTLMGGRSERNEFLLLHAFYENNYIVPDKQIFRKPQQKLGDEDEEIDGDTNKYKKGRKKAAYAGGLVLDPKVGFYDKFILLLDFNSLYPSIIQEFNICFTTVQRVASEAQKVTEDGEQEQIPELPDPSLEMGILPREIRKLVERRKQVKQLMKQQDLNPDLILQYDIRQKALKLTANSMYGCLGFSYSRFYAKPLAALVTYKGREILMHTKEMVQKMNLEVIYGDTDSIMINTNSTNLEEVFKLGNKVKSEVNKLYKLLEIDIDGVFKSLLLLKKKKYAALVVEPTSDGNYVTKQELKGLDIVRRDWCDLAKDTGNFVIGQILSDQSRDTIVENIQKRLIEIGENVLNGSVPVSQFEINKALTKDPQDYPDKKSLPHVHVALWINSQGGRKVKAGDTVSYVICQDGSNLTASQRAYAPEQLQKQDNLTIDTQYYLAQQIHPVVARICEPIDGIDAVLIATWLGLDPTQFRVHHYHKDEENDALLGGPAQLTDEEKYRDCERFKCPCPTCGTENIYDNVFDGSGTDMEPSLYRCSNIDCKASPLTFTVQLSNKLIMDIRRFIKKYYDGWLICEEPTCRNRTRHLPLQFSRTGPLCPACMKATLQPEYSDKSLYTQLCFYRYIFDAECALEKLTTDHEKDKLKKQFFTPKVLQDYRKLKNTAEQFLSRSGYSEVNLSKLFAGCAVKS

[7] = tested on: Human immunodeficiency virus 1; assay: Antiviral activity against wild type HIV1 NL4-3 in Hela-JC53 cells in the presence of 30% human serum after 48 hrs; format: functional, organism-based; settings: Human immunodeficiency virus 1, NL4-3, Hela-JC53, 48 h
In short: (§1)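 HeLa-JC53 cells (1.5 × 10^4) infected with VSV-G-pseudotyped NL4-3.Luci.R−E− reporter virus at MOI 0.03, with 1:4 serial compound dilutions. Heat-inactivated human serum added to final 0–50% on a basal 2% FBS medium. Incubated 48 h at 37°C in 5% CO2. Luciferase read-out; EC50 by nonlinear regression.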

[8] = tested on: Human immunodeficiency virus 1; assay: Antiviral activity against wild type HIV1 NL4-3 in Hela-JC53 cells in the presence of 5% human serum after 48 hrs; format: functional, organism-based; settings: Human immunodeficiency virus 1, NL4-3, Hela-JC53, 48 h; in short: as §1
[9] = tested on: Human immunodeficiency virus 1; assay: Antiviral activity against HIV1 isolate with RT G190A mutation; format: functional, organism-based
In short: (§2)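 VSV-G-pseudotyped pNL4-3.Luc.R−E− molecular clones carrying the RT mutations, single-round infection of HeLa-JC53 cells (15,000/well) at MOI 0.03. Compounds serially diluted 1:4 in DMSO then in phenol red-free DMEM with 2% FBS, final DMSO 0.2%. Incubated 48 h at 37°C, 5% CO2. Luciferase read-out by chemiluminescence gives the EC50. Fold change is relative to wt virus, mean of two tests.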

[10] = tested on: Human immunodeficiency virus 1; assay: Antiviral activity against HIV1 isolate with RT K103N-Y188L mutation; format: functional, organism-based; in short: as §2
[11] = tested on: Human immunodeficiency virus 1; assay: Antiviral activity against HIV1 isolate with RT K103N-K101Q-P225H mutation; format: functional, organism-based; in short: as §2
[12] = tested on: Human immunodeficiency virus 1; assay: Antiviral activity against HIV1 isolate with RT V106I mutation; format: functional, organism-based; in short: as §2
[13] = tested on: Human immunodeficiency virus 1; assay: Antiviral activity against wild type HIV1 NL4-3 in Hela-JC53 cells in the presence of 40% human serum after 48 hrs; format: functional, organism-based; settings: Human immunodeficiency virus 1, NL4-3, Hela-JC53, 48 h; in short: as §1
[14] = tested on: Human immunodeficiency virus 1; assay: Antiviral activity against wild type HIV1 NL4-3 in Hela-JC53 cells in the presence of 50% human serum after 48 hrs; format: functional, organism-based; settings: Human immunodeficiency virus 1, NL4-3, Hela-JC53, 48 h; in short: as §1
[15] = tested on: Human immunodeficiency virus 1; assay: Antiviral activity against HIV1 NL4-3 with Y188L mutation in Hela-JC53 cells in the presence of 40% human serum after 48 hrs; format: functional, organism-based; settings: Human immunodeficiency virus 1, NL4-3, Hela-JC53, 48 h
In short: (§3)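 VSV-G-pseudotyped Y188L NL4-3.Luci.R−E− virus (MOI 0.03) infecting HeLa-JC53 cells (1.5 × 10^4) in phenol red-free DMEM with 2% FBS. Serially diluted compound was added, then heat-inactivated human serum at final 0, 5, 10, 20, 30, 40 or 50%. Cultures ran 48 h at 37°C in 5% CO2, read by Bright-Glo luciferase chemiluminescence. EC50 was taken by nonlinear regression.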

[16] = tested on: Human immunodeficiency virus 1; assay: Antiviral activity against HIV1 NL4-3 with Y188L mutation in Hela-JC53 cells in the presence of 50% human serum after 48 hrs; format: functional, organism-based; settings: Human immunodeficiency virus 1, NL4-3, Hela-JC53, 48 h; in short: as §3
[17] = Tmax in dog at 10 mg/kg, iv; format: ADME, organism-based, Canis lupus familiaris; design: dose 10 mg/kg, route intravenous; settings: in vivo
[18] = Half life in dog at 10 mg/kg, iv; format: ADME, organism-based, Canis lupus familiaris; design: dose 10 mg/kg, route intravenous; settings: in vivo
[19] = tested on: Human immunodeficiency virus 1; assay: Antiviral activity against HIV1 isolate with RT K103N mutation; format: functional, organism-based; in short: as §2
[20] = tested on: Human immunodeficiency virus 1; assay: Antiviral activity against HIV1 isolate with RT G190S mutation; format: functional, organism-based; in short: as §2

Question: Which results are given for NS(=O)(=O)c1ccc(NC(=O)CSc2nnc(Br)n2-c2ccc(C3CC3)c3ccccc23)c(Cl)c1?
Answer: AUC [1]: 19600 ng·h/mL; concentration at 12 h [2]: 742 ng/mL; bioavailability [3]: 47.1%; Activity (Hepatitis B virus): inactive; Activity (Hepatitis C virus): inactive; Activity [4]: Active; Fold change [5]: 1; Activity [6]: inactive; pEC50 [7]: 8.07; pEC50 [8]: 8.62; pEC50 [9]: 9.72; pEC50 [10]: 8.97; pEC50 [11]: 9.96; pEC50 [12]: 10.05; pEC50 [13]: 8.02; pEC50 [14]: 7.89; pEC50 [15]: 7.27; pEC50 [16]: 7.10; Tmax [17]: 0.28 h; half-life [18]: 2.89 h; pEC50 [19]: 10.05; pEC50 [20]: 9.64
